The results in this text go back to ChEMBL document CHEMBL1158565, “Antagonism of 4-substituted 1,4-dihydropyridine-3,5-dicarboxylates toward voltage-dependent L-type Ca2+ channels Ca V 1.3 and Ca V 1.2” (Bioorg Med Chem, 2010).

Assay [1] concerns the target T1, Voltage-dependent L-type calcium channel subunit alpha-1C (Oryctolagus cuniculus, UniProt P15381). Briefly: Antagonist activity at rabbit Cav1.2 expressed in tsA201 cells assessed as inhibition of voltage pulse-induced calcium current at 1000 nM by whole-cell patch-clamp recording.
Assay [2] has as its target T1, Voltage-dependent L-type calcium channel subunit alpha-1C. Briefly: Antagonist activity at rabbit Cav1.2 expressed in tsA201 cells assessed as inhibition of voltage pulse-induced calcium current at 10 nM by whole-cell patch-clamp recording. A general note: In patch-clamp work, channel activity is measured electrically.
In assay [3] the target is Voltage-dependent L-type calcium channel subunit alpha-1D (Rattus norvegicus) (UniProt P27732). Briefly: Antagonist activity at rat Cav1.3 expressed in HEK293 cells assessed as inhibition of voltage pulse-induced calcium current at 10 nM by whole-cell patch-clamp recording.
The nature of assay [4]: Selectivity ratio of antagonist activity at rat Cav1.3 to antagonist activity at rabbit Cav1.2 at 10 nM. Format: functional. The gist of the method:
(§1)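 Percent inhibition of Cav1.3 current was divided by that of Cav1.2 at the same concentration. Currents were from whole-cell patch clamp in transiently transfected tsA201 cells: Ba2+ bath, pH 7.4, steps from -60 mV, about 22 °C.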

Assay [5] can be described thus: Selectivity ratio of antagonist activity at rat Cav1.3 to antagonist activity at rabbit Cav1.2 at 200 nM. Format: functional. In outline:
as §1

Assay [6] has as its target T1, Voltage-dependent L-type calcium channel subunit alpha-1C. Briefly: Antagonist activity at rabbit Cav1.2 expressed in tsA201 cells assessed as inhibition of voltage pulse-induced calcium current at 200 nM by whole-cell patch-clamp recording.
In assay [7] the target is Voltage-dependent L-type calcium channel subunit alpha-1D (Rattus norvegicus) (UniProt P27732). Briefly: Antagonist activity at rat Cav1.3 expressed in HEK293 cells assessed as inhibition of voltage pulse-induced calcium current at 200 nM by whole-cell patch-clamp recording.
Assay [8] is described as follows: Selectivity ratio of IC50 for Cav1.2 to IC50 for Cav1.3.
Assay [9] deals with Voltage-dependent L-type calcium channel subunit alpha-1D (Rattus norvegicus) (UniProt P27732). Briefly: Antagonist activity at rat Cav1.3 expressed in HEK293 cells assessed as inhibition of voltage pulse-induced calcium current at 10 nM by FLIPR calcium 4 assay. The format is functional, cell-based. The following applies: in the assay text read “by whole-cell patch-clamp recording” for “by FLIPR calcium 4 assay”. In outline: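 Whole-cell patch clamp on tsA201 cells transiently cotransfected with rabbit Cav1.2 α1C or rat Cav1.3 α1D, Cavβ3 and Cavα2δ-1 (1:1:1) plus GFP. GFP cells were recorded after replating at 48 h. Bath (mM): 110 NaCl, 1 MgCl2, 10 BaCl2, 10 HEPES, 10 glucose, 20 CsCl, pH 7.4. Compound was diluted from DMSO stock and perfused. Pulses ran from -60 mV to +10 or 0 mV with tetrodotoxin at about 22 °C. Read-out was percent current inhibition.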

For assay [10], the target named is T1, Voltage-dependent L-type calcium channel subunit alpha-1C. Briefly: Antagonist activity at rabbit Cav1.2 expressed in HEK293 cells assessed as inhibition of voltage pulse-induced calcium current at 1000 nM by FLIPR calcium 4 assay. The format is functional, cell-based.
Assay [11] has the same target. Briefly: Antagonist activity at rabbit Cav1.2 expressed in tsA201 cells assessed as inhibition of voltage pulse-induced calcium current at 100 nM by whole-cell patch-clamp recording.
Assay [12] in a line: Selectivity ratio of antagonist activity at rat Cav1.3 to antagonist activity at rabbit Cav1.2 at 100 nM. Format: functional. In outline: as §1
The target in assay [13] is Voltage-dependent L-type calcium channel subunit alpha-1D (Rattus norvegicus) (UniProt P27732). Briefly: Antagonist activity at rat Cav1.3 expressed in HEK293 cells assessed as inhibition of voltage pulse-induced calcium current at 100 nM by whole-cell patch-clamp recording.
The nature of assay [14]: Selectivity ratio of antagonist activity at rat Cav1.3 to antagonist activity at rabbit Cav1.2 at 500 nM. Format: functional. The gist of the method: as §1
In assay [15] the target is Voltage-dependent L-type calcium channel subunit alpha-1D (Rattus norvegicus) (UniProt P27732). Briefly: Antagonist activity at rat Cav1.3 expressed in tsA201 cells assessed as inhibition of voltage pulse-induced calcium current at 500 nM by whole-cell patch-clamp recording.
The target of assay [16] is T1, Voltage-dependent L-type calcium channel subunit alpha-1C. Briefly: Antagonist activity at rabbit Cav1.2 expressed in tsA201 cells assessed as inhibition of voltage pulse-induced calcium current at 500 nM by whole-cell patch-clamp recording.

T1 sequence (P15381 whole entry): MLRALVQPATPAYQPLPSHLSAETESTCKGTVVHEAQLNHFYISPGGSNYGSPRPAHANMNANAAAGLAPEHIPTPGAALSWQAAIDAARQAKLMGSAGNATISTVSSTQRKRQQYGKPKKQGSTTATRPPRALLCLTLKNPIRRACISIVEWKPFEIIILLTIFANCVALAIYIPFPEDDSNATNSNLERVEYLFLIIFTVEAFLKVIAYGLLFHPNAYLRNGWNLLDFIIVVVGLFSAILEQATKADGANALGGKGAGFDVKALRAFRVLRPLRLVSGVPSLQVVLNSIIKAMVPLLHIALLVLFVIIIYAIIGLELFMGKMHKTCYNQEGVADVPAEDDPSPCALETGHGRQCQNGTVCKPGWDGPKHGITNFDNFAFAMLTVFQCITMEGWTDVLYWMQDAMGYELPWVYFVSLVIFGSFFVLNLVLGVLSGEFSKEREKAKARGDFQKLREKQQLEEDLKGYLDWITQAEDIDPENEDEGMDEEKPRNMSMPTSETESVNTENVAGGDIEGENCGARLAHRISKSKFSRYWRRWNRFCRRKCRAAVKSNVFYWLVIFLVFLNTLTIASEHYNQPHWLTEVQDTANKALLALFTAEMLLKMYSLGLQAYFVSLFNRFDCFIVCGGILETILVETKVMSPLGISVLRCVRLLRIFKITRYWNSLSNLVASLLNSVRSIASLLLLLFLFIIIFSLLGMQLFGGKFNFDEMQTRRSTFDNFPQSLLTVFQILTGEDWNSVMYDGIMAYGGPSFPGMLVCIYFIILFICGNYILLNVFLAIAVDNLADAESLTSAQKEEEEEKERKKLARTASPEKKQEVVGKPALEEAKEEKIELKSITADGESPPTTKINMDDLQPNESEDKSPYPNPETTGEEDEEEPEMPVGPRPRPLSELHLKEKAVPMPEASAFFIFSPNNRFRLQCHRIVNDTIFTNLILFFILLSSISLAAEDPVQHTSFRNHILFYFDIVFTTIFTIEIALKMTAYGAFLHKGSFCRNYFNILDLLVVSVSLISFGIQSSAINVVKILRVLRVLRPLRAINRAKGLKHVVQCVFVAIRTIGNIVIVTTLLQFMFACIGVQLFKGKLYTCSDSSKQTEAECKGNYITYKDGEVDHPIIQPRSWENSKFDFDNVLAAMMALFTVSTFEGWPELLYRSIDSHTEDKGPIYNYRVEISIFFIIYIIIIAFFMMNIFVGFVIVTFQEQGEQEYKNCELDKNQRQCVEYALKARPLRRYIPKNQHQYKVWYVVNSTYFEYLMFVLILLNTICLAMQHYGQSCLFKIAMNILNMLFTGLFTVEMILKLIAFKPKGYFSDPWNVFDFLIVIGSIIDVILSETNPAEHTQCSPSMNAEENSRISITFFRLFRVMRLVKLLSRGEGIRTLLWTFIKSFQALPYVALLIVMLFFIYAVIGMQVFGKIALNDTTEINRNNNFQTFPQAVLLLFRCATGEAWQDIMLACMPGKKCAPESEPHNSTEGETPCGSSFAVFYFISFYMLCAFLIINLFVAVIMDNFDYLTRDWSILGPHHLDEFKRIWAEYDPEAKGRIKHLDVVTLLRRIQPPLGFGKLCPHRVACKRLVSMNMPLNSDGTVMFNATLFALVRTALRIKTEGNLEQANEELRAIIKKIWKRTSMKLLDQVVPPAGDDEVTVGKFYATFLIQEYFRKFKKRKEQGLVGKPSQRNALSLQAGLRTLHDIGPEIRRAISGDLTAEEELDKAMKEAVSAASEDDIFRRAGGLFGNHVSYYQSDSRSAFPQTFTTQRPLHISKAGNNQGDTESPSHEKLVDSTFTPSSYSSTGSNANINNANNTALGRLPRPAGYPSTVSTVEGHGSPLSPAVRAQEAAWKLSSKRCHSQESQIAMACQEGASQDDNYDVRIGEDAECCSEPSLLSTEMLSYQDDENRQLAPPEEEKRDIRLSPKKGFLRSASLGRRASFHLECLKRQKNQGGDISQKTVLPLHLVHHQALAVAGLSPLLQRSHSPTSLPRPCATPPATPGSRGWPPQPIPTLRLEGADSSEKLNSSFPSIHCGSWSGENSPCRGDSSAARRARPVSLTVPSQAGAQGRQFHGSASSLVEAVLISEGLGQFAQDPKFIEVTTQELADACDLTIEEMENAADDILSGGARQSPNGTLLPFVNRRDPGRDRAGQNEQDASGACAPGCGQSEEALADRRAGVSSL
Chain of Voltage-dependent L-type calcium channel subunit alpha-1D (Rattus norvegicus) (P27732 whole entry, the tested form may be a part): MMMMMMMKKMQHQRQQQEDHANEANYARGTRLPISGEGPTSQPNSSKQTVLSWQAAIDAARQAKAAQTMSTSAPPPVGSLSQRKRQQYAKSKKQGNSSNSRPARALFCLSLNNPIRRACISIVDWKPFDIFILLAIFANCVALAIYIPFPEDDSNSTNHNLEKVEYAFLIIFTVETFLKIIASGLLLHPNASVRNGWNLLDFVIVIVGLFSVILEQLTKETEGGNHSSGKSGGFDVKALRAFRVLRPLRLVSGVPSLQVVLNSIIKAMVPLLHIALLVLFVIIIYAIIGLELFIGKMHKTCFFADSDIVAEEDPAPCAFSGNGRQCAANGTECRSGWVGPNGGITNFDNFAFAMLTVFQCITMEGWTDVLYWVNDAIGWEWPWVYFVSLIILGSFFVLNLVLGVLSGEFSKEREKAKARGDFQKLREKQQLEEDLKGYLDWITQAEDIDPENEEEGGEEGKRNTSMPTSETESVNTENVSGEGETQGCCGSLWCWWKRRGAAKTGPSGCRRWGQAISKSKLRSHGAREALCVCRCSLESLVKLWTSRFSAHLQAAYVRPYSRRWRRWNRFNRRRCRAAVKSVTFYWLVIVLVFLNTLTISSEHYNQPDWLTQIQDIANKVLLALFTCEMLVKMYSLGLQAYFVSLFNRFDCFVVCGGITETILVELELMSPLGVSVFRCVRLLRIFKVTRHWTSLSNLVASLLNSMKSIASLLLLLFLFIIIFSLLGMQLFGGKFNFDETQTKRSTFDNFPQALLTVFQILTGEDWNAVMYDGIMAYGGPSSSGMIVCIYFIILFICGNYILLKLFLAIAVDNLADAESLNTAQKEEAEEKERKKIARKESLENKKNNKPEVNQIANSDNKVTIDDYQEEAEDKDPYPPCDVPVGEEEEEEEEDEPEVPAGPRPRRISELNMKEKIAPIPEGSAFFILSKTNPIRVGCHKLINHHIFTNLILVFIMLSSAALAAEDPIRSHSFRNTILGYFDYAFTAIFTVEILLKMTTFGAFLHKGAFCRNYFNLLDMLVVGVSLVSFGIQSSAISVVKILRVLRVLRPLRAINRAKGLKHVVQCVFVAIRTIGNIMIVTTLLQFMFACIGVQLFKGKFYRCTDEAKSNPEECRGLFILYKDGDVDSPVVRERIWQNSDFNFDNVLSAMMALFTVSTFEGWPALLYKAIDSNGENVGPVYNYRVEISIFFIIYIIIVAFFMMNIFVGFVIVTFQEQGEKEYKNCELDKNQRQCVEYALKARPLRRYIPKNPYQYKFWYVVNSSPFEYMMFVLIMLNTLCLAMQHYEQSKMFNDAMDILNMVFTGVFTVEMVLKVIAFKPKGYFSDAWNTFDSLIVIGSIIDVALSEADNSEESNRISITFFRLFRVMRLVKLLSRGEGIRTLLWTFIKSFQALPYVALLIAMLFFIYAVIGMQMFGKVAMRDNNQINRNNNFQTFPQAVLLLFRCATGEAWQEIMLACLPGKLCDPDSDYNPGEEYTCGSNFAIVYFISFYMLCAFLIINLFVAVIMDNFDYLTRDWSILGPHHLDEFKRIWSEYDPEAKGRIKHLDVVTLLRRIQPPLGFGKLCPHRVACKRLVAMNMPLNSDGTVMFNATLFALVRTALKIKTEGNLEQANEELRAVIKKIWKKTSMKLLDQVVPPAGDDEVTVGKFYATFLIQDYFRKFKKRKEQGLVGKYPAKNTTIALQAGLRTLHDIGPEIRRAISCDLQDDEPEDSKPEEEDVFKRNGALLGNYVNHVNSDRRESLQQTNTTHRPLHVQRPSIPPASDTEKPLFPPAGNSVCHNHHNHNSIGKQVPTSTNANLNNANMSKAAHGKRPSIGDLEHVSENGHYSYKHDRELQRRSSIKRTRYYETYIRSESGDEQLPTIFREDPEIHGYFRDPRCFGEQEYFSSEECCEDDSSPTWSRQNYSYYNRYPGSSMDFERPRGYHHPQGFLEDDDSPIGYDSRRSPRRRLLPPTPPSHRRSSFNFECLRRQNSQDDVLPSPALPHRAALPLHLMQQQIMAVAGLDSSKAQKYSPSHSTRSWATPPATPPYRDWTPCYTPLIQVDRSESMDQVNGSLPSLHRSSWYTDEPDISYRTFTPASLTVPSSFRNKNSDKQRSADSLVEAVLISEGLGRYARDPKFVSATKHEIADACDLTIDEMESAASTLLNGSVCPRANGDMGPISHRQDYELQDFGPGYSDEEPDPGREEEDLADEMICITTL

Take `CCOC(=O)C1=C(C)NC(C)=C(C(=O)OCC)C1c1cc2cccc(C)c2nc1Cl`: in [1], the inhibition at 1 µM worked out at 12%.

Consider `CCOC(=O)C1=C(C)NC(C)=C(C(=O)OCC)C1C(C)c1ccccc1` (configuration not stated), for which, in assay [1], the inhibition at 1 µM stood at 28%.

In the case of `CC1=C(C(=O)OC(C)(C)C)C(c2ccc([N+](=O)[O-])cc2)C(C(=O)OC(C)(C)C)=C(C)N1`, the inhibition at 1 µM in [1] came out at 36%.

`CCOC(=O)C1=C(C)NC(C)=C(C(=O)OCC)C1c1ccc([N+](=O)[O-])cc1`: the inhibition at 1 µM in assay [1] turned out to be 48%.

Regarding `CCOC(=O)C1=C(C)NC(C)=C(C(=O)OCC)C1c1cccc([N+](=O)[O-])c1`, the inhibition at 0.01 µM in assay [2] was 32%. Further, the inhibition in assay [3] came to 43%. The Selectivity ratio in [4] came to 1.34.

Consider `CCOC(=O)C1=C(CC)NC(C)=C(C(=O)OC)C1c1ccc([N+](=O)[O-])cc1` (configuration not stated), for which the inhibition at 1 µM in assay [1] stood at 28%.

Take `CCOC(=O)C1=C(C)NC(C)=C(C(=O)OCC)C1c1ccc(-c2cccs2)s1`: the inhibition at 1 µM in assay [1] turned out to be 35%.

As for `CCOC(=O)C1=C(C)NC(C)=C(C(=O)OCC)C1c1ccc(OCc2ccc(Br)cc2)cc1`, the inhibition at 1 µM in [1] came out at 38%.

Regarding `CCOC(=O)C1=C(C)N=C(C)/C(=C(/O)OCC)C1/C=C/c1ccccc1` (configuration not stated), the inhibition at 1 µM in assay [1] was determined as 30%.

As for `CCOC(=O)C1=C(C)NC(C)=C(C(=O)OC)C1c1ccc([N+](=O)[O-])cc1` (configuration not stated), the inhibition at 1 µM in assay [1] was found to be 48%.

For `CCOC(=O)C1=C(C)NC(C)=C(C(=O)OCC)C1c1ccc([N+](=O)[O-])o1`, in assay [5], the Selectivity ratio worked out at 0.95. The inhibition at 0.2 µM in assay [6] is 43%. In addition, the inhibition in assay [7] stood at 41%.

Consider `COCCOC(=O)C1=C(C)NC(C)=C(C(=O)OC(C)C)C1c1cccc([N+](=O)[O-])c1` (configuration not stated), for which, in [8], the Ratio IC50 was determined as 20.

In the case of `CCOC(=O)C1=C(C)N(C)C(C)=C(C(=O)OCC)C1c1cccc([N+](=O)[O-])c1`, the inhibition at 1 µM in [1] came out at 35%.

For `CCOC(=O)C1=C(C)N=C(C)/C(=C(/O)OCC)C1c1cccnc1` (configuration not stated), in [5], the Selectivity ratio was determined as 0.56. For the same compound, in assay [6], the inhibition at 0.2 µM was determined as 25%. Moreover, in assay [7], the inhibition was 14%.

As for `CCOC(=O)C1=C(C)N=C(C)/C(=C(/O)OCC)C1c1ccco1` (configuration not stated), the Selectivity ratio in [5] is 0.67. The inhibition at 0.2 µM in [6] amounted to 72%. Further, the inhibition in assay [7] turned out to be 48%.

Turning to `CCOC(=O)C1=C(C)N=C(C)/C(=C(/O)OCC)C1c1cccc(OC)c1` (configuration not stated), in assay [5], the Selectivity ratio is 0.64. Also, the inhibition at 0.2 µM in [6] stood at 69%. Also, the inhibition in assay [7] is 44%.

Take `CCOC(=O)C1=C(C)NC(C)=C(C(=O)OC)C1c1ccccc1[N+](=O)[O-]` (configuration not stated): the inhibition in assay [9] is 26%. In addition, the inhibition at 0.01 µM in assay [2] was 41%. Moreover, the Selectivity ratio in assay [4] was found to be 0.63.

`CCOC(=O)C1=C(C)NC(C)=C(C(=O)OCC)C1c1cccc(C(F)(F)F)c1`: in [5], the Selectivity ratio was found to be 0.99. Moreover, the inhibition at 0.2 µM in [6] is 85%. The inhibition in assay [7] was found to be 84%.

For the compound `CCOC(=O)C1=C(CC)NC(CC)=C(C(=O)OCC)C1c1ccc([N+](=O)[O-])cc1`, the inhibition at 1 µM in assay [10] was 58%.

For the compound `CCOC(=O)C1=C(C)NC(C)=C(C(=O)OCC)C1c1cccc(Cl)c1`, in assay [11], the inhibition at 0.1 µM came out at 58%. Also, the Selectivity ratio in assay [12] is 1.02. Also, the inhibition in assay [13] amounted to 59%.

As to `CCOC(=O)C1=C(CC)NC(C)=C(C(=O)OC)C1c1cccc([N+](=O)[O-])c1` (configuration not stated), the inhibition at 0.1 µM in assay [11] came out at 76%. Further, the Selectivity ratio in [12] came to 0.72. In assay [13], the inhibition is 55%.

On to `CCOC(=O)C1=C(C)NC(C)=C(C(=O)OCC)C1c1cc2cc(Br)ccc2[nH]1`, for which the Selectivity ratio in assay [14] stood at 1.03. The inhibition in assay [15] was 43%. Moreover, the inhibition at 0.5 µM in assay [16] was determined as 42%.

For orientation: inhibition means the drop in the measured response relative to a control, in per cent.
